These results are taken from ChEMBL document CHEMBL2434837, “Anticancer evaluation of some newly synthesized N-nicotinonitrile derivative” (Eur J Med Chem, 2013).

The structures appear in SMILES notation. ≈ marks a conversion by molar mass, not a printed value. Calls of active or inactive are those of the source. The calls are words filed in the database; no cut-off is given here.

Test [1] concerns MCF7. Description: Cytotoxicity against human MCF7 cells after 48 hrs by SRB assay. Type of test: functional, cell-based. In short, it runs like this:
(§1)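 Cells from ATCC, kept in DMEM with 10% heat-inactivated fetal calf serum, penicillin and streptomycin at 37 °C, 5% CO2. Seeded at 10^4 cells/well and left 24 h to attach. Compounds in DMSO (1 mg/ml stock) added at several concentrations, triplicate wells per dose, 48 h exposure. Then fixed, stained 30 min with 0.4% SRB in 1% acetic acid, and dye recovered in Tris-EDTA for absorbance. IC50 derived from surviving fraction versus concentration.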
On the technique in general: Sulforhodamine B stains cellular protein and so reports cell mass.

Test [2] deals with A549. Briefly: Inhibition of uPA protein expression in human A549 cells at 0.1 time compound IC50 after 48 hrs by ELISA. It counts as functional. In short, it runs like this:
(§2)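 Cells exposed 48 h to compound. Culture medium collected and spun at 2000 xg for 10 min to remove debris. Sandwich ELISA for human uPA: sample 2 h, biotinylated anti-uPA 1 h at 25 °C, streptavidin-peroxidase 30 min, chromogen, then stop solution, absorbance read at 450 nm. uPA level expressed as percent change relative to DMSO-treated control cells.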
(In general: In an ELISA, binding on a coated surface is turned into a signal by an enzyme label.)

The subject of test [3] is MCF7. Description: Inhibition of uPA protein expression in human MCF7 cells at 0.1 time compound IC50 after 48 hrs by ELISA. It counts as functional. In short, it runs like this:
as §2

Test [4] deals with HepG2. Description: Inhibition of uPA protein expression in human HepG2 cells at 0.1 time compound IC50 after 48 hrs by ELISA. Type of test: functional. The procedure, abridged:
as §2

Test [5] deals with A549. Briefly: Cytotoxicity against human A549 cells after 48 hrs by SRB assay. Type of test: functional, cell-based. In short, it runs like this:
as §1

Test [6] deals with HepG2. Briefly: Cytotoxicity against human HepG2 cells after 48 hrs by SRB assay. Type of test: functional, cell-based. The procedure, abridged:
as §1

Setting [7] is: Homo sapiens, MCF7, 48 h, read-out: IC50.
[8] abbreviates: Homo sapiens, HepG2, 48 h, read-out: IC50.

What is called IC50 is the point on the concentration scale where inhibition reaches its midpoint. As to `N#Cc1c(-c2ccc(Cl)cc2)cc(-c2ccc(Cl)cc2)n([C@@H]2O[C@H](COC(=O)c3ccccc3)[C@@H](OC(=O)c3ccccc3)[C@H]2OC(=O)c2ccccc2)c1=O`, the IC50 with MCF7 [1] (setting [7]) was 5.9 µg/mL (≈ 7.51 µM); in the test on A549 [5] (a549), “Not Active”; in the test with HepG2 [6] (setting [8]), 8 µg/mL (≈ 10.2 µM). The inhibition entry with A549 [2] was “inactive”. The entries for the “inhibition (INH)” value with MCF7 [3] and in the test on HepG2 [4] were 66% and 60%, respectively.

Take `COc1cccc2c1C(=O)c1c(O)c3c(c(O)c1C2=O)C[C@@](O)(C(=O)CO)C[C@@H]3O[C@H]1C[C@H](N)[C@H](O)[C@H](C)O1` [DOXORUBICIN]: the “inhibition (INH)” value with A549 [2] stood at 82%; in the test with MCF7 [3] it was 91%; in the test on HepG2 [4] it was 88%. In addition, the IC50 came out at 4.11 µg/mL (≈ 7.56 µM) in the test on A549 [5] (Homo sapiens, A549, 48 h, read-out: IC50) and 3.9 µg/mL (≈ 7.18 µM) in the test on HepG2 [6] (setting [8]).

As to `CCn1c(-c2ccc(Cl)cc2)cc(-c2ccc(Cl)cc2)c(C#N)c1=O`, the IC50 in the test with MCF7 [1] (setting [7]) is 19.7 µg/mL (≈ 53.4 µM); in the test on A549 [5] (a549) it was “Not Active”; with HepG2 [6] (setting [8]), 22.3 µg/mL (≈ 60.4 µM). In addition, the inhibition result in the test on A549 [2] is “inactive”. Moreover, the results for the “inhibition (INH)” value in the test with MCF7 [3] and in the test with HepG2 [4] were 3% and 2%, respectively.

Regarding `C=CCn1c(-c2ccc(Cl)cc2)cc(-c2ccc(Cl)cc2)c(C#N)c1=O`, the figures for the IC50 with MCF7 [1] (setting [7]), in the test on A549 [5] (a549) and in the test on HepG2 [6] (setting [8]) were 19 µg/mL (≈ 49.8 µM), “Not Active” and 20 µg/mL (≈ 52.5 µM), respectively. Moreover, the inhibition entry in the test with A549 [2] was “inactive”. Moreover, the “inhibition (INH)” value was 3% with MCF7 [3] and 5% in the test on HepG2 [4].

`N#Cc1c(-c2ccc(Cl)cc2)cc(-c2ccc(Cl)cc2)n(CC(O)CCl)c1=O` (stereo not drawn): the IC50 with MCF7 [1] (setting [7]) was 4.6 µg/mL (≈ 10.6 µM); with A549 [5] (a549), “Not Active”; in the test with HepG2 [6] (setting [8]) it was 4.8 µg/mL (≈ 11.1 µM). In the test on A549 [2], the inhibition entry is “inactive”. Moreover, the entries for the “inhibition (INH)” value in the test on MCF7 [3] and in the test on HepG2 [4] were 82% and 67%, respectively.

Turning to `C#CCn1c(-c2ccc(Cl)cc2)cc(-c2ccc(Cl)cc2)c(C#N)c1=O`, the IC50 was 16.7 µg/mL (≈ 44 µM) in the test with MCF7 [1] (setting [7]), “Not Active” in the test with A549 [5] (a549) and 18.3 µg/mL (≈ 48.3 µM) in the test on HepG2 [6] (setting [8]). For the same compound, in the test on A549 [2], the inhibition entry was “inactive”. For the same compound, the “inhibition (INH)” value is 7% in the test on MCF7 [3] and 5% in the test on HepG2 [4].

In the case of `N#Cc1c(-c2ccc(Cl)cc2)cc(-c2ccc(Cl)cc2)n(CC2CO2)c1=O` (stereo not drawn), the figures for the IC50 in the test with MCF7 [1] (setting [7]), in the test on A549 [5] (a549) and in the test with HepG2 [6] (setting [8]) were 5 µg/mL (≈ 12.6 µM), “Not Active” and 6.2 µg/mL (≈ 15.6 µM), respectively. Moreover, the inhibition entry in the test on A549 [2] is “inactive”. The “inhibition (INH)” value with MCF7 [3] was 77%; in the test on HepG2 [4] it was 63%.

For the compound `N#Cc1c(-c2ccc(Cl)cc2)cc(-c2ccc(Cl)cc2)[nH]c1=O`, the IC50 entry with MCF7 [1] (mcf7), with A549 [5] (a549) and in the test with HepG2 [6] (hepg2) was “Not Active” each time. Besides, the inhibition entry with A549 [2], with MCF7 [3] and in the test with HepG2 [4] was “inactive” throughout.

As for `N#Cc1c(-c2ccc(Cl)cc2)cc(-c2ccc(Cl)cc2)n(C(=O)c2ccccc2)c1=O`, the IC50 with MCF7 [1] (setting [7]) was 2.6 µg/mL (≈ 5.84 µM); in the test on A549 [5] (a549), “Not Active”; in the test on HepG2 [6] (setting [8]) it was 3.75 µg/mL (≈ 8.42 µM). The inhibition entry in the test on A549 [2] was “inactive”. Further, the entries for the “inhibition (INH)” value with MCF7 [3] and in the test on HepG2 [4] were 90% and 87%, respectively.

For `N#Cc1c(-c2ccc(Cl)cc2)cc(-c2ccc(Cl)cc2)n([C@@H]2O[C@H](CO)[C@@H](O)[C@H]2O)c1=O`, the results for the IC50 in the test with MCF7 [1] (setting [7]), in the test on A549 [5] (a549) and in the test on HepG2 [6] (setting [8]) were 5.7 µg/mL (≈ 12 µM), “Not Active” and 6.9 µg/mL (≈ 14.6 µM), respectively. Further, the inhibition result in the test on A549 [2] was “inactive”. The “inhibition (INH)” value came out at 60% with MCF7 [3] and 56% in the test with HepG2 [4].

For `N#Cc1c(-c2ccc(Cl)cc2)cc(-c2ccc(Cl)cc2)n([C@@H]2O[C@H](CO)[C@@H](O)[C@H](O)[C@H]2O)c1=O`, the IC50 was 14.2 µg/mL (≈ 28.2 µM) in the test with MCF7 [1] (setting [7]), “Not Active” in the test on A549 [5] (a549) and 16.1 µg/mL (≈ 32 µM) in the test on HepG2 [6] (setting [8]). For the same compound, in the test with A549 [2], the inhibition result is “inactive”. Moreover, the “inhibition (INH)” value with MCF7 [3] worked out at 9%; in the test with HepG2 [4], 6%.

For `CC(=O)OC[C@H]1O[C@@H](n2c(-c3ccc(Cl)cc3)cc(-c3ccc(Cl)cc3)c(C#N)c2=O)[C@H](OC(C)=O)[C@@H](OC(C)=O)[C@@H]1OC(C)=O`, the figures for the IC50 in the test with MCF7 [1] (setting [7]), with A549 [5] (a549) and in the test with HepG2 [6] (setting [8]) were 6.3 µg/mL (≈ 9.38 µM), “Not Active” and 7.25 µg/mL (≈ 10.8 µM), respectively. In the test on A549 [2], the inhibition result is “inactive”. The “inhibition (INH)” value is given as 54% in the test on MCF7 [3] and 48% with HepG2 [4].

For the compound `N#Cc1c(-c2ccc(Cl)cc2)cc(-c2ccc(Cl)cc2)n(Cc2ccccc2)c1=O`, the figures for the IC50 in the test with MCF7 [1] (setting [7]), in the test on A549 [5] (a549) and in the test on HepG2 [6] (setting [8]) were 3.65 µg/mL (≈ 8.46 µM), “Not Active” and 4.2 µg/mL (≈ 9.74 µM), respectively. In addition, in the test on A549 [2], the inhibition result is “inactive”. Further, the “inhibition (INH)” value is on record as 86% in the test on MCF7 [3] and 83% with HepG2 [4].

Regarding `N#CCn1c(-c2ccc(Cl)cc2)cc(-c2ccc(Cl)cc2)c(C#N)c1=O`, the IC50 entry in the test with MCF7 [1] (mcf7), with A549 [5] (a549) and in the test on HepG2 [6] (hepg2) was “Not Active” each time. Further, the inhibition result with A549 [2], in the test on MCF7 [3] and in the test on HepG2 [4] was “inactive” in each case.
